Assay results reported in PMC5508980 (Molecular nutrition & food research, 2017).

How the values were obtained:
[1] = test system: Class I HDAC; assay: HDAC activity assay, class I substrate, bovine heart tissue lysate; format: biochemical; conditions: 2 hours treatment
Method in brief: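 Bovine heart lysate prepared in PBS pH 7.4 with 0.5% Triton X-100, 300 mM NaCl and protease/phosphatase inhibitors, then clarified; 30 µg protein/well in PBS. Test compound at semi-log increasing concentrations for 2 h, then class-specific AMC-acyl-lysine substrate (1 mM DMSO stock) for 2 h at 37 °C.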

[2] = biological target: recombinant HDAC1 (Homo sapiens, UniProt Q13547); assay: Recombinant HDAC activity assay; format: biochemical; conditions: for remaining activity at 50 µM: 2 h, read-out: % HDAC activity, Class I HDACs, 1
Chain of recombinant HDAC1 (Q13547 whole entry): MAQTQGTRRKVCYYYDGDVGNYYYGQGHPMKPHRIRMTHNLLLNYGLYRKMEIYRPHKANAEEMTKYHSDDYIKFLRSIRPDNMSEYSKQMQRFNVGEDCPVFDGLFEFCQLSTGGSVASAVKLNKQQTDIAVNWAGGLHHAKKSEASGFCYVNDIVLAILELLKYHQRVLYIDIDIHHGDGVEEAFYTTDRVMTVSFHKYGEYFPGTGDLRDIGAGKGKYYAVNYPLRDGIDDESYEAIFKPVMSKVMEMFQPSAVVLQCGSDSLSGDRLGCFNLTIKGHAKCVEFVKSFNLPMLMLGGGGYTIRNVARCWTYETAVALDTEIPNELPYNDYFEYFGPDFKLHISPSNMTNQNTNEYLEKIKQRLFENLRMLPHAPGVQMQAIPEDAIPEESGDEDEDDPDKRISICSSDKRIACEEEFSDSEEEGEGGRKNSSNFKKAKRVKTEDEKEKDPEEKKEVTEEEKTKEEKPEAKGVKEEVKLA

[3] = biological target: recombinant HDAC2 (Homo sapiens, UniProt Q92769); assay: Recombinant HDAC activity assay; format: biochemical; conditions: 2 h, read-out: % HDAC activity, Class I HDACs, 2
Chain of recombinant HDAC2 (Q92769 whole entry): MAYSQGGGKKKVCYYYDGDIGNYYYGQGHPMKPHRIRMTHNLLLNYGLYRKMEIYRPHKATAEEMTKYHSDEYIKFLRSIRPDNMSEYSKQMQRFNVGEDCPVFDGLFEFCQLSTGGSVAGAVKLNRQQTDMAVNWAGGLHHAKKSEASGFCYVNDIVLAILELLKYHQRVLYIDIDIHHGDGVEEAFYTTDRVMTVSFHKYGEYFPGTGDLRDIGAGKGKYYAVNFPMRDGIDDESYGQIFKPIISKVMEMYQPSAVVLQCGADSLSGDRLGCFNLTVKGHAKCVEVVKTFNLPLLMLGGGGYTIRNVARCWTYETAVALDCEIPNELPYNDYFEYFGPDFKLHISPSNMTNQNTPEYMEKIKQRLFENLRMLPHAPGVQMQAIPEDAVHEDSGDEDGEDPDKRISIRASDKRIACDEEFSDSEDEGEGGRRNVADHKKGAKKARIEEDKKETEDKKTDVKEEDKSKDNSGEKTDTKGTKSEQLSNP

[4] = biological target: recombinant HDAC3 (Homo sapiens, UniProt O15379); assay: Recombinant HDAC activity assay; format: biochemical; conditions: for remaining activity at 50 µM: 2 h, read-out: % HDAC activity, Class I HDACs, 3
Chain of recombinant HDAC3 (O15379 whole entry): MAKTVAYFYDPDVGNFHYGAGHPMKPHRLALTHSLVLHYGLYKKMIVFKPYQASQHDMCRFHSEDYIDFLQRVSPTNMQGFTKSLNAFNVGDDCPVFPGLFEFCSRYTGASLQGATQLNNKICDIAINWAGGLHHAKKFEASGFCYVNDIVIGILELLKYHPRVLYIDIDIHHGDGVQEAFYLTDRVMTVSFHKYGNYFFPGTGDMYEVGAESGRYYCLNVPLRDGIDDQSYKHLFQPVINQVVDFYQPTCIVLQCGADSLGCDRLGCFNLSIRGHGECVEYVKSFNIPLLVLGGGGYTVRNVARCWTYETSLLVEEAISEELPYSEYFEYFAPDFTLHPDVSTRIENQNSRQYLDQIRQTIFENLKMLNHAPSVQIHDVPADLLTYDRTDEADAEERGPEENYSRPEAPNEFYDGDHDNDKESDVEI
Chain of recombinant HDAC3 (Q9Y618 395-489 partner limits assumed): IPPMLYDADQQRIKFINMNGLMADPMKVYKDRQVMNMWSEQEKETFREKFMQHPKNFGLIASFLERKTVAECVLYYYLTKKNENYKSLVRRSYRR

[5] = biological target: T1, recombinant HDAC8 (Homo sapiens, UniProt Q9BY41); assay: Recombinant HDAC activity assay; format: biochemical; conditions: for remaining activity at 50 µM: 2 h, read-out: % HDAC activity, Class I HDACs, 8
T1 sequence (Q9BY41 1-377): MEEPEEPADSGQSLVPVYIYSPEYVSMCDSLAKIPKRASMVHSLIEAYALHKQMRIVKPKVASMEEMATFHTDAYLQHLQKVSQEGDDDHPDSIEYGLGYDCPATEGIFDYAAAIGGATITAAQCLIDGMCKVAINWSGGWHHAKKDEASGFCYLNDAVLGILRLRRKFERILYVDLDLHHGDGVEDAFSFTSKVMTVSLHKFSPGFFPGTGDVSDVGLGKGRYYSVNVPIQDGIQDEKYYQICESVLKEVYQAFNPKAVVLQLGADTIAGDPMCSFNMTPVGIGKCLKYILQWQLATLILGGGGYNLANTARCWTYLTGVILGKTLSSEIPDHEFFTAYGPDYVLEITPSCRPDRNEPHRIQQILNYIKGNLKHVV

[6] = biological target: recombinant HDAC5 (Homo sapiens, UniProt Q9UQL6); assay: Recombinant HDAC activity assay; format: biochemical
Chain of recombinant HDAC5 (Q9UQL6 whole entry): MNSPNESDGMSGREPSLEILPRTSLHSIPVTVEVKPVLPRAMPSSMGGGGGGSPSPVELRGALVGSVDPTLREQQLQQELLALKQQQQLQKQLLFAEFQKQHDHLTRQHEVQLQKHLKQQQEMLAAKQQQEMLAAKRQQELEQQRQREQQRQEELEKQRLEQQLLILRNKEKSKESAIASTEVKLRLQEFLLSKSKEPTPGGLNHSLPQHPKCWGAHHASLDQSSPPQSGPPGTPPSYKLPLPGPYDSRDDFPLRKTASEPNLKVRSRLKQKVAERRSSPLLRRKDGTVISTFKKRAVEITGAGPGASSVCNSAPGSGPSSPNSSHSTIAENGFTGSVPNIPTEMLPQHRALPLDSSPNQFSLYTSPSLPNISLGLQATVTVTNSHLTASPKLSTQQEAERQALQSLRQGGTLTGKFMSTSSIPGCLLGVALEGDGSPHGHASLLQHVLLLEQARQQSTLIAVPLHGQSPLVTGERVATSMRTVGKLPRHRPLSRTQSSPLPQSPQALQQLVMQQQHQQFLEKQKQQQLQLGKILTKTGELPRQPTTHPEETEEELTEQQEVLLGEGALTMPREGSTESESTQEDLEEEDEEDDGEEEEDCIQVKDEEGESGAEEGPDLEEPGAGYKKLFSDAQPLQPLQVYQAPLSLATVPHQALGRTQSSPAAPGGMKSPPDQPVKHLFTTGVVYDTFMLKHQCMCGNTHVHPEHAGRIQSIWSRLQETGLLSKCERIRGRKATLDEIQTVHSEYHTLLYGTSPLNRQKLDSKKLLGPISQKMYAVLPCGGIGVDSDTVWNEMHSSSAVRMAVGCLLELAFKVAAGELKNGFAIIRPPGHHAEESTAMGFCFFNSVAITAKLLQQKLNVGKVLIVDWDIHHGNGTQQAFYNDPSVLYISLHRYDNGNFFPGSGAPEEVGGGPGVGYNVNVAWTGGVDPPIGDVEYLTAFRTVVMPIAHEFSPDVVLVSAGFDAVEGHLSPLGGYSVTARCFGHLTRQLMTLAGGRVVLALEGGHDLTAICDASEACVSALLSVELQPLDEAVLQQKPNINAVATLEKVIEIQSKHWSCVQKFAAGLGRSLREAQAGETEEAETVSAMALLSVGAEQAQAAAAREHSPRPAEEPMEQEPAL

[7] = biological target: T2, recombinant HDAC7 (Homo sapiens, UniProt Q8WUI4); assay: Recombinant HDAC activity assay; format: biochemical; conditions: recombinant protein incubated with 50 µM compound, 2 hrs
T2 sequence (Q8WUI4 1-952): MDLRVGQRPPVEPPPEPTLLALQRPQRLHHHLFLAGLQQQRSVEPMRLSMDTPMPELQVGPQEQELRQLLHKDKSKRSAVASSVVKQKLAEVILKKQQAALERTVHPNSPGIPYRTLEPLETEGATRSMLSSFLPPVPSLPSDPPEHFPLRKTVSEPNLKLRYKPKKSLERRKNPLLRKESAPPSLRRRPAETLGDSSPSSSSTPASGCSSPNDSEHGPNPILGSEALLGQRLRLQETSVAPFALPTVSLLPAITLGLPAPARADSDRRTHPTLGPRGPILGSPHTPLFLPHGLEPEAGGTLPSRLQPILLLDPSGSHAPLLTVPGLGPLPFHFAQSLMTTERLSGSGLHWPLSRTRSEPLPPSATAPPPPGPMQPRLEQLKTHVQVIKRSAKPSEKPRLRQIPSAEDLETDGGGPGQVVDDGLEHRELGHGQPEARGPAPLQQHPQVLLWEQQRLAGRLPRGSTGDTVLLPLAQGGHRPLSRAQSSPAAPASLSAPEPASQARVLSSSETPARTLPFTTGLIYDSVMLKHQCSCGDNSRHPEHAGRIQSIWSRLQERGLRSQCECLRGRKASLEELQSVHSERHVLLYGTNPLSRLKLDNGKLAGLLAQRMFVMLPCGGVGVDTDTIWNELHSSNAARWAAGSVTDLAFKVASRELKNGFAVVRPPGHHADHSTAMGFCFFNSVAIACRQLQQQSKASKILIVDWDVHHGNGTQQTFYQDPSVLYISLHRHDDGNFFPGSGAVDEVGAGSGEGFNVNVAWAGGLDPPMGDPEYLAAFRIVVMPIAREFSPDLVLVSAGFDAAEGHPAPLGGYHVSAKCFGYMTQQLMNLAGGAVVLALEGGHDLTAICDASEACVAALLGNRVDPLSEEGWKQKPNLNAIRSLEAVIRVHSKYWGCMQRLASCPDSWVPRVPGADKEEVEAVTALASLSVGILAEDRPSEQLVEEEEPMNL

[8] = biological target: recombinant HDAC9 (Homo sapiens, UniProt Q9UKV0); assay: Recombinant HDAC activity assay; format: biochemical
Chain of recombinant HDAC9 (Q9UKV0 whole entry): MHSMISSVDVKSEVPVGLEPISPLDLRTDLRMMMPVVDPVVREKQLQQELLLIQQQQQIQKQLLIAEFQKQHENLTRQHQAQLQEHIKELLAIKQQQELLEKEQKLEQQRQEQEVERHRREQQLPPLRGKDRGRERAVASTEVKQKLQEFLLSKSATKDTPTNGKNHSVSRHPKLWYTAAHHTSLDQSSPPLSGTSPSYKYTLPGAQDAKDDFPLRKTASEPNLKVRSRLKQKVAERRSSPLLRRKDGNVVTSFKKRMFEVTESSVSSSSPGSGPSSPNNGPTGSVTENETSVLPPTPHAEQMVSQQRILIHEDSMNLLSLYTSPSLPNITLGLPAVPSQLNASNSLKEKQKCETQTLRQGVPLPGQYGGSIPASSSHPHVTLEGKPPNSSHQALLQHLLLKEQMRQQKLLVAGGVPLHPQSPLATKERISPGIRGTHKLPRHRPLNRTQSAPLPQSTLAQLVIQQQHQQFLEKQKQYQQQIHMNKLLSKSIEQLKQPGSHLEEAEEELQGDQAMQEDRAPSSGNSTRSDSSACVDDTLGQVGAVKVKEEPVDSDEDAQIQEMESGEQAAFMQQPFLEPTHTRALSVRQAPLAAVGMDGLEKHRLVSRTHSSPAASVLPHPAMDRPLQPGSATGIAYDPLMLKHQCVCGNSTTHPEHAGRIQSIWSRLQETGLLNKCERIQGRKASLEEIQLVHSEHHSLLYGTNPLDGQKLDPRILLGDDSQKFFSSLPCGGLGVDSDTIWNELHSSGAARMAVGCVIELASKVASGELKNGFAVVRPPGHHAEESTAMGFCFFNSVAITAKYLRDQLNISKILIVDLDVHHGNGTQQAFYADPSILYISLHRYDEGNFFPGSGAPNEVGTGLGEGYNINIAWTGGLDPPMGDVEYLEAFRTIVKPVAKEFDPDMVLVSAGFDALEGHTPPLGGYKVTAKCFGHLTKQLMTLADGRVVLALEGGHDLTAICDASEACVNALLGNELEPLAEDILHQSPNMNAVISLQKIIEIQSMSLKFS

[9] = biological target: T3, recombinant HDAC10 (Homo sapiens, UniProt Q969S8); assay: Recombinant HDAC activity assay; format: biochemical
T3 sequence (Q969S8 1-669): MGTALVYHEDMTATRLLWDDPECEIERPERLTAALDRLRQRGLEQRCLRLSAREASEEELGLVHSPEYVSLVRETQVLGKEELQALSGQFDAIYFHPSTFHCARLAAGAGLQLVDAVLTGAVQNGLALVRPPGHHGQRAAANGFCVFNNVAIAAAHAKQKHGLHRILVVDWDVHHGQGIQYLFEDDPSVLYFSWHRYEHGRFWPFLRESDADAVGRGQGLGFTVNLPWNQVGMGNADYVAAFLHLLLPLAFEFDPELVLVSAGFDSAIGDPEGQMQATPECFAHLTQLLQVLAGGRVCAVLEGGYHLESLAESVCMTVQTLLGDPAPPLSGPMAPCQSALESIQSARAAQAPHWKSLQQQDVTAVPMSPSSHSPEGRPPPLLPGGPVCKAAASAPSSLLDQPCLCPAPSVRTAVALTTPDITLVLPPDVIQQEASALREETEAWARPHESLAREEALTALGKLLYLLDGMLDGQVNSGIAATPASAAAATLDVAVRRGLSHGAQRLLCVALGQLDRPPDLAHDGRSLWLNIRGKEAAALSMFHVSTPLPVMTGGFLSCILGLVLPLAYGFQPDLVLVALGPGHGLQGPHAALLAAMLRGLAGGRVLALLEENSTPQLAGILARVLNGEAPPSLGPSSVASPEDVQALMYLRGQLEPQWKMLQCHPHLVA

[10] = test system: HDAC activity in bovine cardiac tissue; assay: Natural product library screen with class-selective HDAC substrates; format: biochemical; conditions: 2 hours treatment
Method in brief: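 The screen covered 131 natural compounds against bovine cardiac tissue lysate at 30 µg protein/well in PBS (pH 7.4 lysis buffer with Triton X-100 and NaCl). Test compound for 2 h, then separate class I, IIa or IIb fluorogenic acyl-lysine-AMC substrates for 2 h at 37 °C. Developer (Triton X-100, 3 µM TSA, 0.75 mg/ml trypsin) for 20 min; fluorescence read at 360/460 nm.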

[11] = test system: H9c2 cells; assay: Acetyl-H3K9/14 immunoblot of whole cell extract; format: cell-based, rat; conditions: H9c2 myocytes, 50 µM, 2 hours
Method in brief: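 H9c2 cells were grown in DMEM with 10% FBS and treated at 90% confluence for 2 h with test compound or DMSO, with TSA as positive control. Washed in ice-cold PBS, lysed in PBS pH 7.4 with 0.5% Triton X-100 and 300 mM NaCl plus inhibitors, sonicated and clarified. SDS-PAGE, nitrocellulose, acetyl-H3K9/14 and total H3 antibodies, chemiluminescence; densitometry; ANOVA with Tukey.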

[12] = biological target: recombinant HDAC4 (Homo sapiens, UniProt P56524); assay: Recombinant HDAC activity assay; format: biochemical; conditions: recombinant protein incubated with 50 µM compound, 2 hrs
Chain of recombinant HDAC4 (P56524 whole entry): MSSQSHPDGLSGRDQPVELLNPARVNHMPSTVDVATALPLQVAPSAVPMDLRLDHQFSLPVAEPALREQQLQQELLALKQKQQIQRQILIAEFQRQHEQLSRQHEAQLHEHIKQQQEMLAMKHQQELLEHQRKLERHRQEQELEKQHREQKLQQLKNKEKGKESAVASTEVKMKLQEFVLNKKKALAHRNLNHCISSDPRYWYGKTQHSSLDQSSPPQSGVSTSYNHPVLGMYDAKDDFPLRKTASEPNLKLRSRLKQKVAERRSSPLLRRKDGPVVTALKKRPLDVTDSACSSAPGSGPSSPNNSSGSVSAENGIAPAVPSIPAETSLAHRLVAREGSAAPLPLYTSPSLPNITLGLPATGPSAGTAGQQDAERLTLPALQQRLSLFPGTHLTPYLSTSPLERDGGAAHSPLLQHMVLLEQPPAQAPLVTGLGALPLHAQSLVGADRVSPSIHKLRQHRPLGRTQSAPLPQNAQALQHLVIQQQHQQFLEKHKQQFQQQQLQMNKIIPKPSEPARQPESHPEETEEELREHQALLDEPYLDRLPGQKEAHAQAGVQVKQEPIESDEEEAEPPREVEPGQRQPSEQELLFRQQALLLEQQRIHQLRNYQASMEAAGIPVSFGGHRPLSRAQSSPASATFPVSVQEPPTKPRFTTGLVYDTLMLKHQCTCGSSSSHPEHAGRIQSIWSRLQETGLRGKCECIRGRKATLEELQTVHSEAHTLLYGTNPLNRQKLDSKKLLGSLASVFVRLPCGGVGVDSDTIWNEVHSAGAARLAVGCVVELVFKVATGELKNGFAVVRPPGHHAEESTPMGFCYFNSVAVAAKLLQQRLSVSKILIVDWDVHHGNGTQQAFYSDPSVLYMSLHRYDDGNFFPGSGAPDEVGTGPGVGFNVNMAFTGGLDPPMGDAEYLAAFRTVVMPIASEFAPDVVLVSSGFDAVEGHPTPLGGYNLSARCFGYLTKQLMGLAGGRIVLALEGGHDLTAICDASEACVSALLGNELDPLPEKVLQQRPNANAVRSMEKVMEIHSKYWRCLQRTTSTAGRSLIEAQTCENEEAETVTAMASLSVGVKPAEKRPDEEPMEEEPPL

[13] = biological target: T4, recombinant HDAC6 (Homo sapiens, UniProt Q9UBN7); assay: Recombinant HDAC activity assay; format: biochemical; conditions: recombinant protein incubated with 50 µM compound, 2 hrs
T4 sequence (Q9UBN7 1-1215): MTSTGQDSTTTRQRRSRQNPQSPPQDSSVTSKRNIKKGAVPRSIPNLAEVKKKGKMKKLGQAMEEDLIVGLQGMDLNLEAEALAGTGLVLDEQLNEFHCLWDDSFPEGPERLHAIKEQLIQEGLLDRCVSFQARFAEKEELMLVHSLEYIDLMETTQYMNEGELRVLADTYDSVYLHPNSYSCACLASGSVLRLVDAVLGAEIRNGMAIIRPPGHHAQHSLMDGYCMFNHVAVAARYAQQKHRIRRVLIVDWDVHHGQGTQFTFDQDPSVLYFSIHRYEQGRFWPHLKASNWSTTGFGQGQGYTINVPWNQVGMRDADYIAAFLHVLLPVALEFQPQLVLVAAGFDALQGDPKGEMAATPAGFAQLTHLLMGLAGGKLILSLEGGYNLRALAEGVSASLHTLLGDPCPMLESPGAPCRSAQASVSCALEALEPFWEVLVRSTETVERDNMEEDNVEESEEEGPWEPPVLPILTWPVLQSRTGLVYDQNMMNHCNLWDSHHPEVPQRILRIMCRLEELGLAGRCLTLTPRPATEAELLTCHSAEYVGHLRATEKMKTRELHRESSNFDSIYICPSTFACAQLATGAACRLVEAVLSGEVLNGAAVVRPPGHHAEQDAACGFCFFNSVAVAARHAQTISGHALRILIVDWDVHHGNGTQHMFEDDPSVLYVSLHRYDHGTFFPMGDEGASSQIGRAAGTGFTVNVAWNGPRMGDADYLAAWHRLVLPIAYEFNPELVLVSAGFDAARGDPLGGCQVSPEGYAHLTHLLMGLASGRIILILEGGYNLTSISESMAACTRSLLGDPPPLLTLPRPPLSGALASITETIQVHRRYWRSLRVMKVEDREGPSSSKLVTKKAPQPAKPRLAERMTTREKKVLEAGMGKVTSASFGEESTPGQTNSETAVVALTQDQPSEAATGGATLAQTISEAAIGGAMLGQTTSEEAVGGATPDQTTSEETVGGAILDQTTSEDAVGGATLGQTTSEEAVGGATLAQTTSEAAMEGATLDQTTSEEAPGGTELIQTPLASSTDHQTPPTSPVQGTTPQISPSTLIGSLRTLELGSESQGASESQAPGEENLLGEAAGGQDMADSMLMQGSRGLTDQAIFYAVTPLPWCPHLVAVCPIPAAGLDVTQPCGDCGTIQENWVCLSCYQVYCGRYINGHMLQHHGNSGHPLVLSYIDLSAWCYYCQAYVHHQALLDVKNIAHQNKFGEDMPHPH

[14] = recombinant protein incubated with 50 µM compound, 2 hrs

Molecule	class I HDAC activity, effect in words [1]	remaining activity at 50 µM [2]	remaining activity at 50 µM [3]	remaining activity at 50 µM [4]	remaining activity at 50 µM [5]	% HDAC activity, Class IIa HDACs, 7 [7]	also measured
Nc1ccccc1NC(=O)c1ccc(CNc2nccc(-c3cccnc3)n2)cc1 [MGCD, MGCD0103, reference compound]	only inhibited class I HDAC activity						
Cc1cc2c(C(C)C)c(O)c(O)c(C=O)c2c(O)c1-c1c(C)cc2c(C(C)C)c(O)c(O)c(C=O)c2c1O [Gossypol]		42.6%	15.1%	42.1%	40.7%	-	remaining activity at 50 µM ([6]; 2 h, read-out: % HDAC activity, Class IIa HDACs, 5): 51.5%; remaining activity at 50 µM ([8]; 2 h, read-out: % HDAC activity, Class IIa HDACs, 9): 44.5%; remaining activity at 50 µM ([9]; 2 h, read-out: % HDAC activity, Class IIb HDACs, 10): 42.6%; catalytic HDAC activity across class I, IIa and IIb substrates, effect in words [10]: dose-dependent pan-HDAC inhibition; acetylation of histone 3 on lysine 9/14 (Ac-H3 K9/14) via immunoblot [11]: increased
O=c1cc(-c2ccc(O)cc2)oc2cc(O)cc(O)c12 [Apigenin]	only inhibit class I HDAC activity	76.4%	90.4%	72.7%	76.5%	-	
Myricitrin						-	% HDAC activity, Class I HDACs, 1 [2, 14]: 75.1%; % HDAC activity, Class I HDACs, 3 [4, 14]: 67.7%; % HDAC activity, Class I HDACs, 8 [5, 14]: 65.4%; % HDAC activity, Class IIa HDACs, 4 [12]: 93.5%; % HDAC activity, Class IIa HDACs, 5 [6, 14]: 68.3%; % HDAC activity, Class IIa HDACs, 9 [8, 14]: 69.3%; % HDAC activity, Class IIb HDACs, 6 [13]: 87.2%; % HDAC activity, Class IIb HDACs, 10 [9, 14]: 67.0%
